Data on seven compounds can be found in ChEMBL document CHEMBL5550195, “Synthesis and in vitro evaluation of novel amino-phenylmethylene-imidazolone 5-HT2A receptor antagonists” (RSC Med Chem, 2024).

For data set [1], the target named is T1, 5-hydroxytryptamine receptor 2A (Homo sapiens, UniProt P28223). Put plainly: Displacement of [3H] Ketanserin from 5HT2A receptor (unknown origin) at 10 uM incubated for 0.5 hrs by microbeta2 plate reader assay relative to control. Conditions: for inhibition: filed as antagonist. Summed up:
(§1)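 Filtration binding on 5-HT2A membranes. Serially diluted compound, with ketanserin as reference, was mixed with membrane and [3H]ketanserin, with separate nonspecific-binding wells, and shaken at 300 rpm. Mixtures were filtered through PEI-soaked GF filter plates and washed 4× with cold buffer. Filters were dried 1 h at 50 °C and bound 3H was counted by scintillation. IC50 came from dose-response fits and Ki was also reported; the top dose was 10000 nM.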
On the technique in general: Displacement assays read how much labelled ligand stays bound in the presence of the test substance.

Data set [2] can be described thus: Kinetic solubility of compound in PBS at pH 7.4 incubated for 2 hrs in shaker by LC-MS/MS analysis. Format: physicochemical. Conditions: read-out: Kinetic_solubility. Summed up: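 Compound from 10 mM DMSO stock was added in duplicate to pH 7.4 PBS, 30 µL into 970 µL, and stirred/shaken at 1100 rpm for 2 h at room temperature. The mixture was vacuum filtered and the filtrate diluted in methanol/DMSO. Quantification was by LC-MS/MS (positive ESI, MRM) against 3 µM standards, with progesterone as positive control. The assay upper limit was 300 µM.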

The target of data set [3] is T1, 5-hydroxytryptamine receptor 2A. Nature of the data set: Displacement of [3H] Ketanserin from 5HT2A receptor (unknown origin) incubated for 0.5 hrs by microbeta2 plate reader assay. In outline: as §1
Data set [4] shares this target. Nature of the data set: Antagonist activity at 5-HT2A receptor (unknown origin) assessed as inhibition of 5-HT stimulated IP1 production incubated for 1 hr by HTRF method. Format: functional. In outline: (§2)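 IP-One HTRF immunoassay for 5-HT2A Gαq signalling. Cells were seeded at 7,500 per well and given varying doses of compound. The agonist-mode reference was serotonin and the antagonist-mode reference was methiothepin. Incubation was 1 h at 37 °C, then lysis with d2-labelled IP1 and terbium cryptate anti-IP1 antibody for 1 h at room temperature. Fluorescence was read at 615/665 nm. IP1 was quantified against a 9-point standard curve, 4-fold from 7,700 nM, run in duplicate. Values came from log(inhibitor) vs response, variable-slope fit.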

For data set [5] the target is unchanged. Put plainly: Agonist activity at 5-HT2A receptor (unknown origin) assessed as IP1 accumulation at 0.0004 to 10 uM incubated for 1 hr by HTRF method. The class given is functional. To be noted: dose 0.0004-10 µM. Summed up: as §2
(Time-resolved FRET reads energy transfer from a long-lived donor to a nearby acceptor.)

The target is the same in data set [6]. Nature of the data set: Antagonist activity at 5-HT2A receptor (unknown origin) assessed as inhibition of 5-HT stimulated IP1 production at 10 uM incubated for 1 hr by HTRF method relative to control. The class given is functional. Further details: scale not given: the % may be the effect or the level left. To be noted: filed as antagonist. Summed up: as §2

Activity calls are given as the source filed them. The rule behind the calls is not given here.

T1 sequence (P28223 whole entry): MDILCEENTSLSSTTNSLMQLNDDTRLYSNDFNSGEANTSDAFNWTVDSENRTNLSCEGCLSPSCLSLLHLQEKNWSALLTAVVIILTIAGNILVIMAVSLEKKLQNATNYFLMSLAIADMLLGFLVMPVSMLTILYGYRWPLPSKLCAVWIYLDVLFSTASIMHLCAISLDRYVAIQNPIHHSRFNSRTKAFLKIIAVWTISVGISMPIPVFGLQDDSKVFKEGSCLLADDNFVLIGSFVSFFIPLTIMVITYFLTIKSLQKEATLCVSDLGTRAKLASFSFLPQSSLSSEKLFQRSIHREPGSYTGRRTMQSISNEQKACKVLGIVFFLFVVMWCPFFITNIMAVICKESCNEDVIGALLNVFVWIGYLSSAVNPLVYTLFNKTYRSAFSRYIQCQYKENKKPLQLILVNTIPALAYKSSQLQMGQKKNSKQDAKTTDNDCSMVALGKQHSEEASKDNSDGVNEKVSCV

Regarding `COc1cc(/C=C2\C(=O)N=C(N)N2C)cc(OC)c1OC.Cl`, in data set [1], the result was inactive. For the same compound, the solubility kinetic at 2 h in data set [2] is ≥ 20 µM.

For the compound `COc1cc(/C=C2\N=C(N)NC2=O)cc(OC)c1OC.Cl`, the result in data set [1] was inactive. Moreover, in data set [2], the solubility kinetic at 2 h was ≥ 20 µM.

Consider `COc1ccc(OC)c(/C=C2\C(=O)N=C(N)N2C)c1.Cl`, for which, in data set [2], the solubility kinetic at 2 h was ≥ 20 µM. Besides, the Ki in data set [3] is > 3880 nM.

In data set [1], `COc1cc(/C=C2\N=C(N)NC2=O)c(OC)cc1Br.Cl` registered an inhibition of 97%. Further, the IC50 in data set [4] came out at 58 nM. Besides, in data set [2], the solubility kinetic at 2 h was ≥ 20 µM. This compound also returned a Ki in data set [3] of 19 nM. The outcome in data set [5] was inactive. Also, in data set [6], the Activity worked out at 100%.

As for `COc1cc(/C=C2\C(=O)N(C)C(=N)N2C)cc(OC)c1OC.Cl`, the result in data set [1] was inactive. Moreover, the solubility kinetic at 2 h in data set [2] is ≥ 20 µM.

In data set [1], `COc1ccc(OC)c(/C=C2\N=C(N)NC2=O)c1.Cl` displayed an inhibition of 95%. Also, the IC50 in data set [4] is 887 nM. In addition, the solubility kinetic at 2 h in data set [2] is ≥ 20 µM. Also, affinity in data set [3] was put at a Ki of 233 nM. For the same compound, the outcome in data set [5] was inactive. For the same compound, the Activity in data set [6] was 93%.

For `COc1cc(/C=C2\C(=O)N=C(N)N2C)c(OC)cc1Br.Cl`, the solubility kinetic at 2 h in data set [2] was ≥ 20 µM.

The term Ki denotes a dissociation constant, usually derived from enzyme kinetics or from competition with a known ligand. As a reminder, the inhibition is the change of the read-out against control, counted positive when it falls. Usually IC50 stands for the concentration needed to halve the response being measured.
